Consider 22 compounds from ChEMBL document CHEMBL3763044, “Pyridoxine hydroxamic acids as novel HIV-integrase inhibitors” (Bioorg Med Chem Lett, 2016).

The structures appear in SMILES notation. pEC50, pIC50: −log10 of the molar value.

Data set [1] can be described thus: Cytotoxicity against human MT4 cells. It is filed as cell-based. A digest of the protocol:
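Cytotoxicity measured in MT-4 cells in parallel with the 7-day multi-cycle antiviral assay. CC50 is the mean of at least three experiments.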

The subject of data set [2] is Human immunodeficiency virus 1. Description: Antiviral activity against luciferase-bearing envelope-defective HIV-1 NL4-3 pseudotype virus infected in human MT4 cells co-infected with HIV1 HXBc2 envelope by single cycle infection assay. The format is functional, organism-based. The following applies: Human immunodeficiency virus 1, NL4-3, MT4. A digest of the protocol:
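Single-cycle infection of MT-4 cells with a luciferase-bearing env-defective NL-4.3 virus pseudotyped with HIV-1 env (HXBc2), read by luciferase. EC50 is the mean of at least three experiments.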

Data set [3] is described as follows: Inhibition of HIV integrase strand transfer activity. More on the design: species or system Human immunodeficiency virus. A digest of the protocol: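 Strand-transfer assay on purified integrase using 3'-processed oligonucleotides. % inhibition = [1 − (sample counts/mean positive control)] × 100, plotted against log molar concentration. IC50 is taken from a sigmoidal dose-response fit with variable slope and is the mean of at least three experiments.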

In data set [4] the test system is Human immunodeficiency virus 1. Description: Antiviral activity against luciferase-bearing envelope-defective HIV-1 NL4-3 pseudotype virus infected in human MT4 cells co-infected with HIV1 HXBc2 envelope after 7 days by multi-cycle assay. It is filed as functional, organism-based. The following applies: Human immunodeficiency virus 1, NL4-3, MT4, 168 h. A digest of the protocol:
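Multi-cycle antiviral assay run for 7 days in MT-4 cells, in parallel with the cytotoxicity assay. EC50 is the mean of at least three experiments.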

Data set [5] in a line: Plasma protein binding in rat by Rapid Equilibrium Dialysis method. It is filed as ADME, cell-free. The conditions noted are these: read-out: PPB (converted). An outline of the steps:
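Protein binding measured by rapid equilibrium dialysis.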

Data set [6] is described as follows: Inhibition of […] reverse transcriptase.
The nature of data set [7]: Oral bioavailability in Sprague-Dawley rat at 50 mg/kg after 24 hrs by LC/MS/MS analysis. The format is ADME, organism-based. The following applies: in vivo. An outline of the steps: (§1)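 Female Sprague-Dawley rats randomly assigned to two groups: 13 rats dosed 5 mg/kg intravenously, 8 rats dosed 50 mg/kg orally. Blood collected at 7 time points after dosing. Bioavailability taken over 24 h.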

For data set [8], the system named is Human immunodeficiency virus. Put plainly: Ratio of EC90 for HIV integrase assessed as accumulation of 2-LTR to IC50 for HIV integrase strand transfer activity.
For data set [9], the system named is Salmonella typhimurium. Put plainly: Mutagenicity in Salmonella typhimurium by Ames test. The conditions noted are these: salmonella enterica subsp. enterica serovar typhimurium. The format is toxicity, organism-based.
A short description of data set [10]: Therapeutic index, ratio of CC50 for human MT4 cells to EC50 for luciferase-bearing envelope-defective HIV-1 NL4-3 pseudotype virus infected in human MT4 cells co-infected with HIV1 HXBc2 envelope. It is filed as cell-based. The conditions noted are these: read-out: Ratio CC50/EC50.
In data set [11] the target is RNA-directed RNA polymerase (Hepacivirus hominis, UniProt O39930). Put plainly: Inhibition of HCV RNA polymerase.
The nature of data set [12]: Plasma concentration in rat at 50 mg/kg after 18 hrs. It is filed as ADME, organism-based. An outline of the steps: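 Female Sprague-Dawley rats (8) given 50 mg/kg orally, with blood collected at 7 time points after dosing.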
The nature of data set [13]: Half life in Sprague-Dawley rat at 5 mg/kg, iv and 50 mg/kg, po by LC/MS/MS analysis. The format is ADME, organism-based. The conditions noted are these: in vivo. An outline of the steps: as §1
The target in data set [14] is Human immunodeficiency virus type 1 integrase (Human immunodeficiency virus 1, UniProt Q7ZJM1, N155H). Description: Inhibition of HIV integrase N155H mutant.
The nature of data set [15]: Lipophilicity Log P of the compound. The conditions noted are these: octanol/water. The format is physicochemical.
In data set [16] the test system is Human immunodeficiency virus. Put plainly: Ratio of EC50 for HIV integrase assessed as accumulation of 2-LTR to IC50 for HIV integrase strand transfer activity.

RNA-directed RNA polymerase, sequence (O39930 whole entry): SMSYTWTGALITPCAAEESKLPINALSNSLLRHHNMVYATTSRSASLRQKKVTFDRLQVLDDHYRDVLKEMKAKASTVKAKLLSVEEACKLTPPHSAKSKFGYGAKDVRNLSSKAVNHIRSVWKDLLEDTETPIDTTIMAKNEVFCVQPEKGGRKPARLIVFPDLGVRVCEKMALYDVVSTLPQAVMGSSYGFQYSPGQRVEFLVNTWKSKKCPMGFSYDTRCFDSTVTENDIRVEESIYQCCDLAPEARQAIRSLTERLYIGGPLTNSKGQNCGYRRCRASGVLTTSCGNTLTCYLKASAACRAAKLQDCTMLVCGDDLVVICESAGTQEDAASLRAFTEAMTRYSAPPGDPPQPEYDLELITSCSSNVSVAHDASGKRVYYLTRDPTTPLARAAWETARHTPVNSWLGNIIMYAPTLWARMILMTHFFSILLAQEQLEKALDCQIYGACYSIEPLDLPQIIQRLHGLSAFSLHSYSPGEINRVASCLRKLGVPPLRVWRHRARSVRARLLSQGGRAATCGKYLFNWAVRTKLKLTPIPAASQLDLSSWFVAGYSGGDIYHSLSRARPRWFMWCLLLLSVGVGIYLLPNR
Human immunodeficiency virus type 1 integrase, sequence (Q7ZJM1 entry or part of it N155H): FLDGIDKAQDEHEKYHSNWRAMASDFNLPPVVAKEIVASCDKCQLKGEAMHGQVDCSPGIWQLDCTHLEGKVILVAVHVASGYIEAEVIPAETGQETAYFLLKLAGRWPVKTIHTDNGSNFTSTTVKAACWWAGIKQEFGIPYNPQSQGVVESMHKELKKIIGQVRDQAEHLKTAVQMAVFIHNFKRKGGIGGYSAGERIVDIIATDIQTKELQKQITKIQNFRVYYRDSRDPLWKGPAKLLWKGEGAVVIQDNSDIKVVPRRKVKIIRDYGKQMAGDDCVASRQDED

`O=C(NO)c1ncc(CCc2ccc(F)cc2)c(CO)c1O` had a CC50 in data set [1] of 21000 nM. This compound had a negative logarithm of the EC50 (pEC50) in [2] of 7.12. Besides, the pIC50 in [3] was 6.49.
The compound `Cc1ccc(CC(=O)Nc2cnc(C(=O)NO)c(O)c2CO)cc1` showed a CC50 in data set [1] of 32000 nM. Moreover, the pEC50 in [2] was 5.35.
With `O=C(NO)c1ncc(CNCc2ccc(F)cc2)c(CO)c1O`, the midpoint of cytotoxicity in [1], the CC50, lay at 20000 nM. For the same compound, in data set [2], the negative logarithm of the EC50 (pEC50) is 6.16. The pIC50 in data set [3] is 6.26.
In turn, `O=C(Cc1cc(F)cc(F)c1)Nc1cnc(C(=O)NO)c(O)c1CO` came in with a CC50 in data set [1] of 31000 nM. In addition, the negative-log EC50 (pEC50) in data set [2] is 6.40.
Compound `O=C(Nc1cnc(C(=O)NO)c(O)c1CO)c1ccc(F)cc1` displayed a half-maximal cytotoxic concentration (CC50) in data set [1] of 50000 nM. This compound gave a pEC50 in data set [2] of 5.20. Besides, the negative logarithm of the IC50 (pIC50) in data set [3] was 6.52.
For `O=C(NO)c1ncc(CS(=O)(=O)Cc2ccc(F)cc2)c(CO)c1O` the same measures were 16000 nM, 5.36 and 5.64.
Turning to `O=C(NO)c1ncc(/C=C/c2ccc(F)cc2)c(CO)c1O`, the half-maximal cytotoxic concentration (CC50) in data set [1] was found to be 50000 nM. Also, the negative logarithm of the EC50 (pEC50) in data set [2] was below 5.00. The negative-log IC50 (pIC50) in data set [3] was below 4.00.
The like results for `O=C(NO)c1ncc(CCCc2ccc(F)cc2)c(CO)c1O` were, in that order, 2000 nM, 6.30 and 6.26.
As to `COc1ccc(CC(=O)Nc2cnc(C(=O)NO)c(O)c2CO)cc1`, the half-maximal cytotoxic concentration (CC50) in data set [1] was found to be 25000 nM. In addition, the pEC50 in data set [2] is 5.82.
In [1], `O=C(NCCc1ccc(F)cc1)c1cnc(C(=O)NO)c(O)c1CO` had a CC50 of 23000 nM. In [2], the pEC50 was 5.70. This compound had a pIC50 in [3] of 5.64.
The compound `O=C(CC1CCCCC1)Nc1cnc(C(=O)NO)c(O)c1CO` returned a CC50 in data set [1] of 50000 nM. Moreover, the negative logarithm of the EC50 (pEC50) in data set [2] was 4.96.
`O=C(Cc1ccc2c(c1)OCO2)Nc1cnc(C(=O)NO)c(O)c1CO`: in data set [1], the CC50 was 50000 nM. The negative logarithm of the EC50 (pEC50) in data set [2] is 5.73.
In turn, `O=C(NO)c1ncc(COCc2ccc(F)cc2)c(CO)c1O` returned a CC50 in data set [1] of 11000 nM. The same compound gave a negative-log EC50 (pEC50) in [2] of 7.82. The negative-log IC50 (pIC50) in data set [3] is 7.10.
Take `O=C(Cc1ccccc1)Nc1cnc(C(=O)NO)c(O)c1CO`: in data set [1], the midpoint of cytotoxicity, the CC50, lay at 54000 nM. The compound also gave a negative logarithm of the EC50 (pEC50) in [2] of 7.00.
For `O=C(NO)c1ncc(COc2ccc(F)cc2)c(CO)c1O`, the midpoint of cytotoxicity in data set [1], the CC50, lay at 27000 nM. Further, the pEC50 in data set [2] was 8.15. The pIC50 in data set [3] is 7.39.
As to `O=C(NO)c1ncc(CSc2ccc(F)cc2)c(CO)c1O`, the negative logarithm of the IC50 (pIC50) in data set [3] is 6.60.
In data set [1], `O=C(Cc1ccc(Cl)c(Cl)c1)Nc1cnc(C(=O)NO)c(O)c1CO` yielded a half-maximal cytotoxic concentration (CC50) of 50000 nM. In addition, in data set [2], the pEC50 was 7.40.
Turning to `O=C(NO)c1ncc(CS(=O)(=O)c2ccc(F)cc2)c(CO)c1O`, the midpoint of cytotoxicity in data set [1], the CC50, lay at 50000 nM. Besides, the negative-log EC50 (pEC50) in [2] was 5.03. Besides, in data set [3], the negative-log IC50 (pIC50) was 5.00.
On to `O=C(NO)c1ncc(CNc2ccc(F)cc2)c(CO)c1O`, for which, in data set [1], the CC50 came out at 50000 nM. The compound also had a pEC50 in data set [2] of 7.70. This compound also had a negative logarithm of the IC50 (pIC50) in data set [3] of 7.60.
For `O=C(Nc1ccc(F)cc1)c1cnc(C(=O)NO)c(O)c1CO` the same measures were 50000 nM, 7.40 and 6.48.
In the case of `O=C(Cc1ccc(F)c(F)c1)Nc1cnc(C(=O)NO)c(O)c1CO`, the midpoint of cytotoxicity in [1], the CC50, lay at 51000 nM. In data set [2], this compound showed a negative logarithm of the EC50 (pEC50) of 7.00.
For the compound `O=C(Cc1ccc(F)c(Cl)c1)Nc1cnc(C(=O)NO)c(O)c1CO`, the negative logarithm of the EC50 (pEC50) was 6.89 in data set [4]; below 4.30 in data set [6]; below 4.30 in data set [11]; 7.60 in data set [2]; below 6.52 in data set [14]. Further, the fraction unbound in [5] is 0.11. The compound further came in with a half-maximal cytotoxic concentration (CC50) in data set [1] of 22000 nM. The compound also yielded a bioavailability in data set [7] of 25%. The Ratio in data set [8] turned out to be 10; in data set [16], 7. Also, the Activity entry in data set [9] is given as “Non-toxic”. The selectivity ratio in [10] is above 1000. The same compound gave a pIC50 in [3] of 7.54. Further, the concentration at 18 h in data set [12] is above 25 nM. The half-life in data set [13] was 43.8 min. The log partition coefficient (logP) in data set [15] was 0.6.
